Screening results as filed in PubChem BioAssay.
This is a sample that favours compounds with a hit; in the whole collection about 1.9% have one here.
Rin1 Abl inh = inhibitors of human Rin1-Abl protein interaction; 0.4% of 360,000 active; TR-FRET Rin1/Abl binding, biochemical; inhibition, % at 7.35 µM; AID 588664; P00519+Q13671; in the data active = inhibition above about 5%, passing the limit was not always enough
UHRF1 binding = UHRF1 methyl-DNA binding inhibition | Q96T88 | UHRF1 binding to methylated oligo, TR-FRET | inhibition, % at 4.4 µM | 0.75% of 370,000 active | AID 687016; in the data active = inhibition above about 21%;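 also: UHRF1 SRA domain binding a hemimethylated CpG hairpin DNA probe; 0% = median of test compound wells and 100% = reference inhibitor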
MBD2 inh = inhibitors of human MBD2 binding to methylated oligonucleotide | TR-FRET | 0.31% of 370,000 active | Q9UBB5 | inhibition, % at 4.4 µM; in the data active = inhibition above about 13%
LEDGF integ inh = blocks HIV-1 LEDGF/p75-dependent DNA integration; TR-FRET IN-LEDGF/p75 DNA integration, Eu/Cy5; inhibition, % at 3.7 µM; 0.64% of 370,000 active;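 active = inhibition above the screen-wide mean plus 3 SD, cut at about 13% in these data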;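 also: signal is the Cy5 over europium emission ratio at 671 and 618 nm; 0% = plate median of compound wells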
TDP2 absorb = blocks human TDP2 phosphodiesterase activity | recombinant TDP2, T5PNP hydrolysis, p-nitrophenol absorbance 415 nm | inhibition, % at 12.8 µM | 0.34% of 370,000 active;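 active = inhibition above the mean of all tested compounds plus 3 SD, set per campaign, cut at about 25% in these data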;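 also: 0% = DMSO with enzyme and 100% = buffer with substrate but no TDP2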
Target sequence (O95551 whole entry, looked up): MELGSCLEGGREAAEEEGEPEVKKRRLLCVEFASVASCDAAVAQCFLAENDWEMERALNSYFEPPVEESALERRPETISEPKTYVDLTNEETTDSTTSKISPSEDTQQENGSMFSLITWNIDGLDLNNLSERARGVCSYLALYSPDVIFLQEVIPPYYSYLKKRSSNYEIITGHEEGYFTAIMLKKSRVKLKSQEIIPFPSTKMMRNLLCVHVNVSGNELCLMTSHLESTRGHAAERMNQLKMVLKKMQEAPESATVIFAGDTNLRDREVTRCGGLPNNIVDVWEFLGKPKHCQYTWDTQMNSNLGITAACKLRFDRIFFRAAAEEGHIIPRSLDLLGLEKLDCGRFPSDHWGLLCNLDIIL
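Test system: Human TDP2 enzyme | Reagent: 5 mM T5PNP | Compound dosing: 12.8 µM single point, 1% DMSO | Incubation: Enzyme reaction with compound for 2 h at 37 °C | Technique: p-Nitrophenol epi absorbance | Read-out: % inhibition relative to enzyme-containing and enzyme-free wells | Benchmarks: High control without enzyme, low control DMSO plus TDP2 | Replicates: Singlicate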
Rin1 Abl conf = confirmation of inhibitors of human Rin1-Abl interaction; TR-FRET Rin1-Abl binding, purified proteins; 49% of 1,300 active; shares compounds with Rin1 Abl inh; inhibition, % at 7.35 µM
GFP quench = counter-screen for Rin1-Abl inhibitors: GFP fluorescence quenchers; shares compounds with Rin1 Abl inh; inhibitors/quenchers counterscreen; inhibition, % at 6.75 µM; 8.5% of 1,300 active; AID 602125;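 also: ABL1-eGFP fusion protein alone without its partner RIN1-SBP; 0% = protein with vehicle and 100% = wells lacking protein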
GFP quench dose = quenches GFP in dose response, Rin1-Abl counter-screen; IC50, µM; 230 tested, under 10 active; GFP fluorescence interference/quenching counterscreen; shares compounds with Rin1 Abl inh; AID 602182; call rule not given here;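 also: ABL1-eGFP fusion protein alone without its RIN1 binding partner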
* marks the source's active call; other numbers are inactive results; . = no result shown; ! = not confirmed by another sample. Rule as the data show it, unless noted: active = inhibition above about 6.5%; inactive = the rest.

SMILES	Rin1 Abl inh	UHRF1 binding	MBD2 inh	LEDGF integ inh	TDP2 absorb	others
Cc1cc(-c2nn(-c3ccccc3F)cc2CN2CCCC(O)C2)c(C)s1 (configuration not stated)	5.7*	-1.9	0.2	1.1	-1.6	Rin1 Abl conf=1.3;GFP quench=-0.3
CCn1c(SCC(=O)Nc2ccccc2)nc2nc3c(cc2c1=O)COC(C)(C)C3	.	0.7	-0.1	-2.8	16.1
CCn1c(SCC(=O)NCc2ccc3c(c2)OCO3)nc2c(c1=O)SCC2	4.8	0.8	-2.6	17.8*	0.5
Cc1ccccc1N1CCN(Cc2ccc([N+](=O)[O-])o2)CC1	-1.0	-2.8	-1.5	-1.0	5.7
CN(C(=O)c1ccc(NC(=O)Cc2cccc(NC(=O)C3CCN(C(=O)C4CCCC4)CC3)c2)cc1)C1CC1	20.2*	-2.1	-7.4	2.7	4.9	Rin1 Abl conf=28.0*;GFP quench=0.1;GFP quench dose=>67.5
COCCCNc1nc2ccccc2nc1NS(=O)(=O)c1cccs1	14.3*	-0.5	-3.6	4.5	5.4	Rin1 Abl conf=-2.7;GFP quench=-0.2
COc1ccccc1Cc1c(C(C)(C)C)nc2c3ccccc3ccn12	-1.9	22.6*	6.2	2.5	1.5
Clc1ccc(C2[C@H]3CN(Cc4cccnc4)[C@H](c4ccccc4)C34CC2(c2cccnc2)C4)cn1 (some centres not stated)	58.8*	1.5	-6.3	3.4	0.7	Rin1 Abl conf=71.7*;GFP quench=-0.4
CCOC(=O)C1CCCN(C(=O)CN2C(=O)/C(=C/c3ccc(OC)cc3)Oc3ccccc32)C1 (configuration not stated)	-2.4	22.2*	6.4	-2.0	13.5
CCOC(=O)c1ccc(NC(=O)CN(C)S(=O)(=O)c2ccc(OC)cc2)cc1	8.0*	3.0	1.8	-0.6	-11.6	Rin1 Abl conf=-2.1;GFP quench=-1.1
CC(Sc1nccn1C)C(=O)Nc1ccc(C(N)=O)cc1 (configuration not stated)	10.1*	4.0	-0.3	2.0	-12.3	Rin1 Abl conf=-2.1;GFP quench=-0.2
Clc1ccc(CNc2ncccn2)cc1	0.9	3.9	2.6	-4.8	-9.2
O=C(O)CCCN1C(=O)/C(=C\c2ccc(-c3nc4ccccc4s3)o2)SC1=S	-3.5	8.2	-3.2	0.3	0.0
O=C(N/N=C/c1ccc(O)c(O)c1)N/N=C/c1ccc(O)c(O)c1	49.1*	7.3	8.7	91.2*	-6.7	Rin1 Abl conf=62.6*;GFP quench=11.7*
O=C(Nc1ccc(Cl)cc1)NC1CCCC1Cc1ccco1 (configuration not stated)	8.4*	.	.	.	.	Rin1 Abl conf=-2.0;GFP quench=2.6
O=C(COc1ccccc1Cl)NCCNC(=O)c1ccccn1	1.4	3.6	5.4	-1.0	11.9
CCCn1c(N)c(C(=O)COC(=O)CNC(=O)c2ccc(C)c(C)c2)c(=O)n(C)c1=O	9.4*	12.3	2.9	-3.9	9.9	Rin1 Abl conf=0.5;GFP quench=-4.3
COc1ccc(S[C@]2(C(=O)N3CCCC3)CC(=O)N(c3ccsc3)[C@@H]2c2ccc(OC)cc2)cc1	.	0.6	-0.9	-0.9	-4.2
COc1cc(C(=S)N2CCOCC2)ccc1OS(=O)(=O)c1ccc(Cl)cc1	0.4	-1.4	-1.5	5.4	-8.3
OCC1(Cc2ccc(Cl)cc2)CCN(CCCc2ccccc2)CC1	5.0	-1.5	-1.9	-2.8	-5.5
C=CCc1ccccc1OCC(O)CN1CCN(c2ccccc2OC)CC1 (configuration not stated)	7.4*!	1.6	-2.0	-2.1	1.4	Rin1 Abl conf=-0.8;GFP quench=-0.3
Cc1cccc(N2CC(C(=O)Nc3ccc(S(=O)(=O)N4CCCCC4)cc3)CC2=O)c1C (configuration not stated)	13.2*	1.1	4.8	-3.3	-8.4	Rin1 Abl conf=13.0*;GFP quench=0.2
Cc1cccc(C(=O)Nc2cccc(C(=O)N/N=C/c3ccccn3)c2)c1	19.0*	-3.3	1.6	1.6	-3.5	Rin1 Abl conf=-2.6;GFP quench=0.0
Oc1ccc(-c2ccccc2F)c2cccnc12	.	-4.3	-2.3	5.6	7.6
COCCn1nnnc1C(CC(C)C)N1CCN(c2nc3ccccc3s2)CC1 (configuration not stated)	9.3*	5.5	7.4	0.0	2.1	Rin1 Abl conf=-2.3;GFP quench=0.1
CCN(CC)CCn1c2c(c(SCC(=O)Nc3cc(C)cc(C)c3)nc1=O)CCC2	-3.6	0.3	1.3	-1.9	-2.2
